According to ChEMBL document CHEMBL4052582, “A Versatile Method to Determine the Cellular Bioavailability of Small-Molecule Inhibitors” (J Med Chem, 2017):

Tests used:
[1] = Drug uptake in human MDA-MB-231 cells assessed per million cells at 10 uM in presence of 1% FBS after 24 hrs incubation by HPLC-MS analysis; type: ADME, cell-based; conditions: mda-mb-231, 24 h
How it was run: (§1)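 MDA-MB-231 cells grown in T-25 flasks in DMEM/10% FBS to ~70% confluency, then given fresh DMEM with the stated FBS plus inhibitor (0.02% DMSO final), 37 °C, 24 h. Cells washed with cold PBS ×3, extracted overnight at 4 °C with cold MeCN/MeOH 1:1, centrifuged, quantified by HPLC against calibration curves, corrected for dilution, cell number and solvent extraction efficiency; nmol per million cells; triplicate, mean ± SD.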

[2] = Drug uptake in human MDA-MB-231 cells assessed per million cells at 10 uM in presence of 5% FBS after 24 hrs incubation by HPLC-MS analysis; type: ADME, cell-based; conditions: mda-mb-231, 24 h; how it was run: as §1
[3] = Drug uptake in human MDA-MB-231 cells assessed per million cells at 10 uM in presence of 10% FBS after 24 hrs incubation by HPLC-MS analysis; type: ADME, cell-based; conditions: mda-mb-231, 24 h; how it was run: as §1
[4] = Drug accumulation in human MDA-MB-231 cells at 10 uM in presence of 10% FBS after 24 hrs incubation by HPLC-MS analysis; type: ADME, cell-based; conditions: mda-mb-231, 24 h; how it was run: as §1
[5] = Drug uptake in human MDA-MB-231 cells assessed per million cells preincubated for 6 hrs followed by solvent addition measured after overnight incubation at 4 degC by HPLC-MS analysis; type: ADME, cell-based; conditions: mda-mb-231, 6 h
[6] = Drug uptake in human MDA-MB-231 cells assessed per million cells preincubated for 6 hrs followed by trypsin-EDTA digestion for 2 mins measured after overnight incubation at 4 degC by HPLC-MS analysis; type: ADME, cell-based; conditions: mda-mb-231, 2 min
How it was run: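 After 6 h inhibitor exposure at 37 °C, MDA-MB-231 cells washed three times with ice-cold PBS, detached with 0.25% trypsin/1 mM EDTA in PBS for 2 min at 37 °C, resuspended in cold DMEM, washed once in ice-cold PBS, extracted with cold MeCN/MeOH 1:1, HPLC quantified; triplicate, mean ± SD divided by extraction efficiency.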

[7] = Drug uptake in human MDA-MB-231 cells assessed as cell bound drug level per million cells at 2 uM in presence of 5% FBS after 6 hrs at 4 degC by HPLC-MS analysis; type: ADME, cell-based; conditions: mda-mb-231, 6 h
How it was run: (§2)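 Confluent (~70%) MDA-MB-231 cells given inhibitor in 5 mL cold DMEM with 0.02% DMSO (10% FBS for BRD-targeting inhibitors, 5% FBS for β-catenin/BCL9 inhibitors), held at 4 °C for 6 h; then washed, extracted overnight at 4 °C in MeCN/MeOH 1:1, HPLC quantified; triplicate, mean ± SD divided by solvent extraction efficiency.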

[8] = Apparent permeability at 200 uM after 5 hrs by PAMPA; type: physicochemical
How it was run: (§3)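 Artificial membrane of 1% egg lecithin in n-dodecane on a filter plate; compound at 200 μM on donor side, 5 h at room temperature; compound quantified by HPLC/DAD; percent transport and apparent permeability calculated from previously published equations.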

[9] = Permeability assessed as drug transport at 200 uM after 5 hrs by PAMPA; type: physicochemical; how it was run: as §3
[10] = Solubility of the compound in DMEM medium up to 200 uM; type: physicochemical
[11] = Stability of the compound in DMEM medium assessed as parent compound remaining at 100 uM after 72 hrs in absence of 10% FBS by HPLC method
How it was run: (§4)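 Compound added at 100 μM final (0.02% v/v DMSO) to 5 mL DMEM with or without 10% FBS in T-25 flasks, no cells; incubated 37 °C in CO2 incubator for 3–72 h. Aliquots drawn at each time point and analysed by HPLC; parent remaining taken from chromatogram AUC relative to starting time point. Triplicate.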

[12] = Stability of the compound in DMEM medium assessed as parent compound remaining at 100 uM after 72 hrs in presence of 10% FBS by HPLC method
How it was run: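 Compound at 100 μM final (0.02% DMSO) in 5 mL DMEM with or without 10% FBS, cell-free in T-25 flasks, 37 °C in CO2 incubator for 3–72 h. Aliquots analysed by HPLC. Percent remaining derived from chromatogram AUC relative to starting time point. Triplicate.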

[13] = Retention time of the compound by HPLC/DAD analysis
How it was run: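 Agilent HPLC with DAD, detection at 254/355 nm or 235/355 nm. Kromasil C18 column (4.6 × 250 mm), 20 μL injection. Gradient from H2O (0.1% TFA) to 50:50 MeCN over 0–18 min, then to 100% MeCN by 20 min, held to 25 min, at 1.5 mL/min.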

[14] = Drug uptake in human MDA-MB-231 cells assessed as extracellular concentration at 0.065 umol in presence of 10% FBS after 24 hrs by HPLC-MS analysis; type: ADME, cell-based; conditions: mda-mb-231, 24 h
How it was run: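 MDA-MB-231 cells incubated 24 h at 37 °C with inhibitor in 5 mL DMEM with the stated FBS. Media plus cold PBS washes pooled, dried; cells extracted with MeCN/MeOH 1:1; HPLC peak areas of both fractions compared by mass balance with the input moles added to medium.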

[15] = Drug uptake in human MDA-MB-231 cells assessed as intracellular concentration at 0.065 umol in presence of 10% FBS after 24 hrs by HPLC-MS analysis; type: ADME, cell-based; conditions: mda-mb-231, 24 h; how it was run: as §1
[16] = Drug uptake in human MDA-MB-231 cells assessed as extracted concentration at 1 uM after 24 hrs by HPLC-MS analysis; type: ADME, cell-based; conditions: mda-mb-231, 24 h
How it was run: (§5)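 MDA-MB-231 cells at ~70% confluency in T-25 flasks exposed to a range of inhibitor input concentrations in DMEM with FBS, 0.02% DMSO, 37 °C, 24 h; cold PBS washes, overnight MeCN/MeOH 1:1 extraction at 4 °C, HPLC quantification against calibration curves with extraction-efficiency correction.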

[17] = Drug uptake in human MDA-MB-231 cells assessed as extracted concentration at 10 uM after 24 hrs by HPLC-MS analysis; type: ADME, cell-based; conditions: mda-mb-231, 24 h; how it was run: as §5
[18] = Drug uptake in human MDA-MB-231 cells assessed as extracted concentration at 100 uM after 24 hrs by HPLC-MS analysis; type: ADME, cell-based; conditions: mda-mb-231, 24 h; how it was run: as §5
[19] = Drug uptake in human MDA-MB-231 cells assessed per million cells at 10 uM in presence of 5% FBS after 6 hrs at 4 degC by HPLC-MS analysis; type: ADME, cell-based; conditions: mda-mb-231, 6 h; how it was run: as §2
[20] = Drug uptake in human MDA-MB-231 cells after 6 hrs in presence of 10% FBS by HPLC-MS analysis; type: ADME, cell-based; conditions: mda-mb-231, 6 h
How it was run: (§6)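 MDA-MB-231 cells at ~70% confluency in T-25 flasks, incubated 6 h at 37 °C with inhibitor in DMEM containing the stated FBS (0.02% DMSO). Parallel 6 h incubation at 4 °C in cold DMEM used to measure nonspecific cell-bound amount. Accurate intracellular moles = 37 °C value minus 4 °C value. Extraction with MeCN/MeOH 1:1, HPLC quantification, corrected for extraction efficiency. Triplicate.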

[21] = Stability in human MDA-MB-231 cells at 10 uM after 72 hrs by HPLC-MS analysis; type: ADME, cell-based; conditions: mda-mb-231, 72 h
How it was run: (§7)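 Time course: inhibitor added to ~70%-confluent MDA-MB-231 cells in T-25 flasks, in 5 mL DMEM plus FBS (0.02% DMSO), incubated at 37 °C for 3–72 h. At each time point cells washed with cold PBS and extracted with cold MeCN/MeOH 1:1 overnight at 4 °C. Intracellular moles per million cells determined by HPLC calibration.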

[22] = Stability of the compound in DMEM medium assessed as parent compound remaining at 100 uM after 24 hrs in presence of 10% FBS by HPLC method; how it was run: as §4
[23] = test system: MDA-MB-231; assay: Antiproliferative activity against human MDA-MB-231 cells after 72 hrs by MTS assay; type: functional, cell-based; conditions: MDA-MB-231, 72 h
[24] = Drug uptake in human MDA-MB-231 cells assessed per million cells at 2 uM in presence of 1% FBS after 24 hrs incubation by HPLC-MS analysis; type: ADME, cell-based; conditions: mda-mb-231, 24 h; how it was run: as §1
[25] = Drug uptake in human MDA-MB-231 cells assessed per million cells at 2 uM in presence of 5% FBS after 24 hrs incubation by HPLC-MS analysis; type: ADME, cell-based; conditions: mda-mb-231, 24 h; how it was run: as §1
[26] = Drug accumulation in human MDA-MB-231 cells at 2 uM in presence of 5% FBS after 24 hrs incubation by HPLC-MS analysis; type: ADME, cell-based; conditions: mda-mb-231, 24 h; how it was run: as §1
[27] = Drug uptake in human MDA-MB-231 cells assessed as intracellular concentration at 0.0103 umol in presence of 5% FBS after 24 hrs by HPLC-MS analysis; type: ADME, cell-based; conditions: mda-mb-231, 24 h; how it was run: as §1
[28] = Drug uptake in human MDA-MB-231 cells assessed as extracted concentration at 2 uM after 24 hrs by HPLC-MS analysis; type: ADME, cell-based; conditions: mda-mb-231, 24 h; how it was run: as §5
[29] = Drug uptake in human MDA-MB-231 cells assessed as extracted concentration at 20 uM after 24 hrs by HPLC-MS analysis; type: ADME, cell-based; conditions: mda-mb-231, 24 h; how it was run: as §5
[30] = Drug uptake in human MDA-MB-231 cells assessed as extracted concentration at 0.2 uM after 24 hrs by HPLC-MS analysis; type: ADME, cell-based; conditions: mda-mb-231, 24 h; how it was run: as §5
[31] = Drug uptake in human MDA-MB-231 cells assessed as non specific binding with culture plate at 2 uM in presence of 5% FBS after 6 hrs at 4 degC by HPLC-MS analysis; type: ADME, cell-based; conditions: mda-mb-231, 6 h
[32] = Drug uptake in human MDA-MB-231 cells after 6 hrs in presence of 5% FBS by HPLC-MS analysis; type: ADME, cell-based; conditions: mda-mb-231, 6 h; how it was run: as §6
[33] = Stability in human MDA-MB-231 cells at 2 uM after 72 hrs by HPLC-MS analysis; type: ADME, cell-based; conditions: mda-mb-231, 72 h; how it was run: as §7

CC(=O)c1cc(-c2cc(C(=O)NC3CC3)ccc2C)c2ncccn12
Drug uptake [1]: 0.069 nmol | Drug uptake [2]: 0.074 nmol | Drug uptake [3]: 0.12 nmol | Drug uptake [4]: 2% | Drug uptake [5]: 0.11 nmol | Drug uptake [6]: 0.038 nmol | Drug uptake [7]: 0.085 nmol | Papp at 5 h, 200 µM [8]: 14.3 ×10⁻⁶ cm/s | Drug transport [9]: 32.3% | solubility [10]: Soluble | Stability [11]: 94% | Stability [12]: Unstable | Retention time [13]: 16.4 min | Drug uptake [14]: 0.059 µmol | Drug uptake [15]: 0.0012 µmol | Drug uptake [16]: 0.035 µM | Drug uptake [17]: 0.1 µM | Drug uptake [18]: 0.665 µM | Drug uptake [19]: 0.025 nmol | Drug uptake [20]: Dose-dependent effect | Stability [21]: Stable | Stability [22]: 94%

Cl.Cl.O=C(Nc1ccc(O[C@H]2CCNC2)c(-c2ccc(F)cc2)c1)c1ccc(O[C@H]2CCNC2)c(-c2ccc(F)c(F)c2)c1
IC50 [23]: 2300 nM | Drug uptake [24]: 6.1 nmol | Drug uptake [25]: 6.5 nmol | Drug uptake [26]: 98% | Drug uptake [5]: 6.7 nmol | Drug uptake [6]: 5.5 nmol | Drug uptake [7]: 1 nmol | Papp at 5 h, 200 µM [8]: 0.13 ×10⁻⁶ cm/s | Drug transport [9]: 0.2% | solubility [10]: Soluble | Stability [11]: 47% | Stability [12]: 70% | Retention time [13]: 15.8 min | Drug uptake [27]: 0.0101 µmol | Drug uptake [28]: 0.076 µM | Drug uptake [29]: 0.128 µM | Drug uptake [30]: 0.022 µM | Drug uptake [31]: 4% | Drug uptake [32]: Dose-dependent effect | Stability [33]: Stable
